# Assay outcomes from PubChem BioAssay.
# KCNQ1 inh – inhibitors of human KCNQ1 channel, primary screen, cell-based, thallium flux, high-throughput. Potassium voltage-gated channel subfamily KQT member 1 (Homo sapiens), P51787. CHO-K1 KCNQ1, FluxOR thallium flux fluorescence; hits give high values. B-score at 10 µM. hit rate 1.3% among 310,000. AID 2642, 2010;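 active = compounds whose thallium flux B-score, printed positive for inhibition, exceeds three library SD while starting fluorescence stays within three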;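 note: channel opened by potassium depolarization with thallium stimulus after 20 min compound exposure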
# KCNK9 block – KCNK9 potassium channel inhibitors, primary screen, HEK293 cells, thallium flux; hit rate 1.2% among 310,000; Potassium channel subfamily K member 9 (Homo sapiens), Q9NPC2; B-score at 10 µM; FluxOR thallium flux fluorescence; hits give low values;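 active = ratio B-score over 3 SD below the library mean, with starting fluorescence within 5 SD of its mean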;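 note: negative B-score means less thallium flux so channel inhibition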
# hERG protect – hERG rescue from dofetilide block, primary screen, cell-based, CHO-hERG, FluxOR thallium flux, dofetilide IC70; dofetilide IC70 present; activation (rescue from dofetilide block), less the hit threshold, % at 10 µM; hit rate 0.51% among 310,000; AID 1511, 2009;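 active = activation above the mean of controls blocked by dofetilide plus 5 SD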;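 note: thallium influx through hERG after potassium depolarization seen as dye fluorescence rise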
# KCNQ1 pot – potentiators or activators of KCNQ1 channel, primary screen, cell-based, thallium flux, high-throughput | Potassium voltage-gated channel subfamily KQT member 1 (Homo sapiens), P51787 | CHO-K1 KCNQ1, thallium flux FluxOR fluorescence; hits give high values | B-score at 10 µM | hit rate 0.35% among 310,000 | AID 2648, 2010;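 active = fluorescence ratio B-score, a plate-corrected score, at least three library SD, with initial intensity B-score within 5 SD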
#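 assay system = KCNQ1-transfected CHO-K1 cells | medium = assay buffer with matched DMSO | probe or stimulus = depolarizing K+/Tl+ stimulus, K2SO4 and Tl2SO4 each 12.5 mM in 5x stock | dosing = single dose | incubation = dye 90 min, compound 20 min, room temperature | detection = kinetic FluxOR fluorescence, 10 s baseline plus 110 s post-stimulus | evaluation = ratio B score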
# KCNK3 inh – human KCNK3 channel inhibitors, primary screen, CHO cells, FluxOR thallium flux, B-score. B-score at 10 µM. hit rate 0.84% among 340,000. FluxOR fluorescence; hits give low values. AID 602410, 2012;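 active = B-score under library mean minus 4 SD, starting fluorescence ratio at most library mean plus 5 SD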;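 note: more negative B-score means stronger inhibition of thallium flux through KCNK3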
# KCNK9 block conf – KCNK9 potassium channel inhibitors, confirmation, HEK293 cells, thallium flux, duplicate; shares compounds with KCNK9 block; FluxOR thallium flux fluorescence; inhibition, % at 10 µM; hit rate 43% among 4,900; AID 492992, 2010;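 active = thallium signal inhibited by more than 5 SD of the compound-free buffer control wells, on both duplicate plates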;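 note: 0% = assay buffer control wells without compound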
# Kir2-1 spec – mouse Kir2.1 channel inhibition, confirmation, selectivity assay for KCNK9 modulator project, cell-based, HEK293, thallium flux; hit rate 4% among 4,900; Kir2.1 cells, FluxOR thallium flux fluorescence; AID 492993, 2010; shares compounds with KCNK9 block; inhibition, % at 10 µM;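 active = thallium signal drop more than 5 SD beyond the mean of the no-compound control wells, seen in both duplicate plates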;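 note: signal is fluorescence rise after thallium addition divided by baseline fluorescence; plate controls were assay buffer only for no effect and full block by chlorpromazine control for full effect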
# Target sequence (P35561 whole entry, looked up): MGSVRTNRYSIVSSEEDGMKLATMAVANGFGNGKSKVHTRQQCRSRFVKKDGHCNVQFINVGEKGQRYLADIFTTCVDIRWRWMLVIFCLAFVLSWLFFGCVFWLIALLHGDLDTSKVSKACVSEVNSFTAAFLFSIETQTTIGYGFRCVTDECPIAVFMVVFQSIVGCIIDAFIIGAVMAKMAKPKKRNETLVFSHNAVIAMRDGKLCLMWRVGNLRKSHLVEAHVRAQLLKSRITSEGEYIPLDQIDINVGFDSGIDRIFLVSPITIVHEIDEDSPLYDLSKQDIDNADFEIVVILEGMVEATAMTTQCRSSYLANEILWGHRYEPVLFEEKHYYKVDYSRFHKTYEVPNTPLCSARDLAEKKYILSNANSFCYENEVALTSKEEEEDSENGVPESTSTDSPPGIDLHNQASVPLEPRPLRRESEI
# KCNK9 uninduced – thallium flux in non-induced HEK293 cells, confirmation, counter-screen for KCNK9 inhibitor project, cell-based, second counter screen, non-induced KCNK9-HEK293. shares compounds with KCNK9 block. FluxOR thallium flux. inhibition, % at 10 µM. hit rate 40% among 4,900;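 active = thallium signal drop beyond 5 SD of the untreated control mean, on both duplicate plates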;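 note: plate controls were buffer only IC0 wells for no effect and SID17386958 at its maximal inhibitory level for full effect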
# * marks the source's active call; other numbers are inactive results; i = inactive; x = not tested or not shown. The list is not random: actives were taken first. Their share in the collection is about 3.1%.
SMILES,KCNQ1 inh,KCNK9 block,hERG protect,KCNQ1 pot,KCNK3 inh,KCNK9 block conf,Kir2-1 spec,KCNK9 uninduced
CCCOc1ccc2c3c(c(=O)oc2c1OCCC)CCCC3,i,-12*,-6,i,i,74%*,i,31%*
CN(C)CCCNc1c2ccccc2nc2ccccc12,i,i,-7,i,i,x,x,x
COC(=O)C(Oc1ccc2c(-c3ccc(OC)cc3)cc(=O)oc2c1)c1ccccc1 (stereo not given),i,-9.3*,-7,i,i,54%*,i,36%*
COc1ccccc1NC(=O)C(C)OC(=O)C1CCN(S(=O)(=O)c2ccccc2C(F)(F)F)CC1 (stereo not given),x,x,x,x,i,x,x,x
CCOC(=O)CSC1=C(C#N)C(=O)NC2(CCCCC2)S1,i,i,-11,i,i,x,x,x
O=C(CSc1ccc2ccccc2n1)c1ccc2c(c1)OCO2,i,-8.3*,-5,i,i,39%*,i,36%*
COC(C(=O)Nc1ccnn1C1CCN(Cc2ccc(CO)o2)CC1)c1ccccc1 (stereo not given),i,i,-5,i,i,x,x,x
C=CCn1c(=O)c2ccccc2n2c(=S)[nH]nc12,i,i,-6,i,i,x,x,x
COc1cc(OC)cc(C(=O)NCC(=O)OCc2nc3ccccc3s2)c1,i,i,-2,i,i,x,x,x
CC(=O)N1CCc2cc(S(=O)(=O)N3CCOCC3)ccc21,i,i,-6,i,i,x,x,x
COc1ccccc1-c1oc2ccccc2c1C#CC(C)(C)O,x,x,x,x,i,x,x,x
CC(C)Oc1cccc(C(=O)C2CCCN(C(=O)c3cncs3)C2)c1 (stereo not given),i,i,-7,i,i,x,x,x
CCOC(=O)CSc1nc(C)nc2c1sc1nc(C)c(C(C)=O)c(-c3ccc(OC)cc3)c12,i,-11*,-5,i,i,48%*,i,46%*
COCCN1C(=O)/C(=C/c2ccc(OCc3ccc(C(=O)O)cc3)c(OC)c2)SC1=Nc1ccccc1,i,i,-33,i,i,i,i,i
Oc1ccc(/C=N/Nc2cc(N3CCCC3)nc(N3CCCC3)n2)cc1,i,i,-6,i,i,x,x,x
Cc1nn2c(NCC(C)C)c3c(nc2c1-c1ccccc1)CCC3,i,i,-11,i,i,x,x,x
COc1ccc(C2Nc3ccccc3C(=O)N2Cc2ccco2)cc1COc1ccccc1F (stereo not given),i,-9*,-7,i,i,46%*,i,34%*
Cc1cccc(S(=O)(=O)N2CCN(Cc3ccc4c(c3)OCO4)CC2)c1,i,i,-8,i,i,i,i,i
Cc1ccc(C)c(NC(=O)c2oc(=O)c3ccccc3c2-c2ccccc2)c1,i,-15*,-9,i,i,64%*,i,44%*
CCn1cnc2c1c(=O)n(CC(=O)NCC(C)C)c(=O)n2Cc1ccccc1,i,i,-2,i,i,x,x,x
CCC(C)(C)n1nnnc1C(C(C)C)N(Cc1ccco1)Cc1cc2cc3c(cc2[nH]c1=O)OCO3 (stereo not given),i,-10*,-9,i,i,42%*,i,42%*
Cc1nn(-c2ccccc2)c(N)c1N=Nc1ccccc1,i,-11*,-12,i,i,29%*,i,28%*
COc1ccc(/C=C2\SC(=O)N(CCNC(=O)C3=COCCO3)C2=O)cc1,i,i,-15,i,i,x,x,x
CC(C)C(NC(=O)CCNC(=O)c1ccc(C(C)(C)C)cc1)c1nc2ccccc2[nH]1 (stereo not given),x,x,x,x,i,x,x,x
O=C(c1ccc(-c2ccccc2Cl)o1)N1CCC1,x,x,x,x,i,x,x,x
SMILES,KCNQ1 inh,KCNK9 block,hERG protect,KCNQ1 pot,KCNK3 inh,KCNK9 block conf,Kir2-1 spec,KCNK9 uninduced
CCn1cnc2c1c(=O)n(CC(=O)NCc1ccccc1)c(=O)n2Cc1ccccc1,i,i,-7,i,i,x,x,x
COc1ccccc1C(=O)Nc1cccc(SC)c1,i,i,-17,i,i,x,x,x
COc1ccc(Oc2ncc(CN3CCN(c4ccccc4)CC3)s2)cc1,i,i,-3,i,i,i,i,i
Cc1cc(C(=O)CN2C(=O)c3ccccc3C2=O)c(C)n1Cc1cccs1,i,i,-7,i,i,x,x,x
CC(=N)c1c(O)cc(C)oc1=O,x,x,x,x,i,x,x,x
CCN=C1SC(C(=O)Nc2ccccc2)CC(=O)N1CC (stereo not given),i,i,1,i,i,x,x,x
COc1ccccc1NC(=S)NC(=O)C(C)(C)C,i,i,-5,i,i,i,i,i
O=C(NC1CCCCCC1)c1cc(S(=O)(=O)N2CCC3(CC2)OCCO3)ccc1F,i,i,-9,i,i,i,i,i
Cn1c(=O)c2[nH]c(C=Cc3ccc4c(c3)OCO4)nc2n(C)c1=O,x,x,x,x,i,x,x,x
O=c1c(C/C=C/c2ccccc2)c(O)ccn1Cc1ccc(Cl)cc1Cl,9*,i,-16,i,i,i,i,i
Cc1cc(C)nc(Sc2ccc(/C=C(\C#N)C(=O)Nc3ccccc3)o2)n1,i,i,2,i,i,x,x,x
COc1ccccc1CNS(=O)(=O)c1ccc(-c2cc(C)no2)cc1,i,i,-10,i,i,x,x,x
O=C(NNC(=S)Nc1ccc(Cl)c(Cl)c1)c1cccc([N+](=O)[O-])c1,11*,i,-26,i,i,i,i,i
Cn1cc(CN2CCN(c3ccc(Cl)cn3)CC2)c(-c2ccccc2F)n1,i,i,-16,i,i,i,i,i
CCNc1oc(/C=C/c2ccc(OCC)cc2)nc1C#N,i,i,-9,i,i,x,x,x
COC(=O)c1c(NC(=O)CS(=O)(=O)c2ccccc2)sc(C)c1C,i,i,-3,i,i,x,x,x
O=C(Nc1ccc(Cl)c(S(=O)(=O)N2CCOCC2)c1)c1ccccn1,i,i,-8,i,i,x,x,x
